According to ChEMBL document CHEMBL3797083, “A New Series of Orally Bioavailable Chemokine Receptor 9 (CCR9) Antagonists; Possible Agents for the Treatment of Inflammatory Bowel Disease” (J Med Chem, 2016):
≈ marks a conversion by molar mass, not a printed value. Calls of active or inactive are those of the source. No cut-off for these calls is given here.

Columns and labels:
[1] = Solubility of compound at pH 7.4 buffer; format: physicochemical
Summary of the method: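 Solubility was measured at pH 7.4. Each value is the mean of three replicates.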

Liver microsome = assay: Metabolic stability of compound in human liver microsomes assessed as remaining compound at 37 deg C; format: ADME
Summary of the method: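 Test compound incubated with human liver microsomes at 37 °C. Loss of parent compound was followed over a 30 min period, and the percentage remaining is reported as the mean of 3 replicates.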

[2] = Metabolic stability of compound in mouse liver microsomes assessed as remaining compound at 37 deg C; format: ADME
[3] = Elimination half life in mouse at 1 mg/kg, iv; format: ADME, organism-based; conditions: in vivo, read-out: beta t1/2 (converted)
[4] = Clearance in mouse at 1 mg/kg, iv; format: ADME, organism-based; conditions: in vivo
[5] = AUC in mouse at 10 mg/kg, po; format: ADME, organism-based; conditions: in vivo
[6] = Absolute bioavailability in mouse at 1 mg/kg, iv 10 mg/kg, po; format: ADME, organism-based; conditions: in vivo
[7] = target: T1, C-C chemokine receptor type 9 (Homo sapiens, UniProt P51686); assay: Antagonist activity at CCR9 receptor in human MOLT4 cells assessed as inhibition of CCL25-induced increase in intracellular calcium level preincubated for 1 hr followed CCL25 addition by FLIPR assay; format: functional, cell-based, MOLT-4
T1 sequence (P51686 whole entry): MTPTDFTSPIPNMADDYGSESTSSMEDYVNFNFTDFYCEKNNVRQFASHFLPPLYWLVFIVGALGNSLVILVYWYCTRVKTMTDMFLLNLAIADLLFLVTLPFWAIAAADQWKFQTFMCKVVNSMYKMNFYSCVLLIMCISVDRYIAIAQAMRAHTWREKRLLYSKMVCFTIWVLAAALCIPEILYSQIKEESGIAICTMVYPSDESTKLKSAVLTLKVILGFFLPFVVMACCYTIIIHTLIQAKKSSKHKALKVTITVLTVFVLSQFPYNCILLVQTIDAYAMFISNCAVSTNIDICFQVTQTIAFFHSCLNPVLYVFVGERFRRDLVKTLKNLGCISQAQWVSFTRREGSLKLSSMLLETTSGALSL

Mus musculus [8] = assay: Anticolitis activity in DSS-induced acute colitis C57BL/6 mouse model assessed as reduction in disease activity index at 30 mg/kg, sc bid for 10 days; format: functional; conditions: C57BL/6, sc, 240 h
Mus musculus [9] = assay: Anticolitis activity in DSS-induced acute colitis C57BL/6 mouse model assessed as reduction in disease activity index at 10 mg/kg, po bid for 10 days; format: functional; conditions: C57BL/6, po, 240 h
Mus musculus [10] = assay: Anticolitis activity in DSS-induced acute colitis C57BL/6 mouse model assessed as reduction in disease activity index at 30 mg/kg, po bid for 10 days; format: functional; conditions: C57BL/6, po, 240 h
Mus musculus [11] = assay: Anticolitis activity in DSS-induced acute colitis C57BL/6 mouse model assessed as reduction in disease activity index at 100 mg/kg, po bid for 10 days; format: functional; conditions: C57BL/6, po, 240 h
Mus musculus [12] = assay: Anticolitis activity in DSS-induced chronic colitis C57BL/6 mouse model assessed as reduction in disease activity index at 30 mg/kg, po bid for 30 days; format: functional, organism-based
Mus musculus [13] = assay: Anticolitis activity in DSS-induced acute colitis C57BL/6 mouse model assessed as reduction in disease activity index at 3 mg/kg, po bid for 10 days; format: functional; conditions: C57BL/6, po, 240 h
Mus musculus [14] = assay: Anticolitis activity in DSS-induced acute colitis C57BL/6 mouse model assessed as reduction in disease activity index at 50 mg/kg, sc bid for 10 days; format: functional; design: scale not given: the % may be the effect or the level left

Compound	solubility [1] [µM]	Stability (Liver microsome) [%]	Stability [2] [%]	half-life [3] [h]	clearance [4] [mL/min/kg]	AUC [5] [ng·h/mL]	bioavailability [6] [%]	Ki [7] [nM]	inhibition in vivo at 30 mg/kg (Mus musculus [8]) [%]	inhibition in vivo at 10 mg/kg (Mus musculus [9]) [%]	inhibition in vivo at 30 mg/kg (Mus musculus [10]) [%]	inhibition in vivo at 100 mg/kg (Mus musculus [11]) [%]	Activity (Mus musculus [12])	inhibition in vivo at 3 mg/kg (Mus musculus [13]) [%]	Activity (Mus musculus [14]) [%]
CC(C)(C)c1ccc(S(=O)(=O)Nc2cccc3c2C(=O)N(Cc2cccnc2)C3=O)cc1	–	–	–	–	–	–	–	618	–	–	–	–	–	–	–
CC(C)(C)c1ccc(S(=O)(=O)Nc2ccc(Cl)c3c2C(=O)N(Cc2ccc[n+]([O-])c2)C3=O)cc1	126 (≈ 63 µg/mL)	15	8	0.62	3.92	13900	33	–	24	21	31	58	Active	–	–
CC(C)(C)c1ccc(S(=O)(=O)Nc2ccc(Cl)c3c2C(=O)N(c2ccc(F)nc2)C3=O)cc1	–	–	–	–	–	–	–	19	–	–	–	–	–	–	–
Cc1c(N2C(=O)c3c(Cl)ccc(NS(=O)(=O)c4ccc(C(C)(C)C)cc4)c3C2=O)ccc[n+]1[O-]	114 (≈ 57 µg/mL)	71	76	1.28	4.69	16200	48	–	–	27	51	86	Active	41	–
Cc1cccc(N2C(=O)c3c(Cl)ccc(NS(=O)(=O)c4ccc(C(C)(C)C)cc4)c3C2=O)n1	27 (≈ 13.1 µg/mL)	61	42	1.32	2.34	67900	95	–	–	–	–	–	–	–	–
CC(C)(C)c1ccc(S(=O)(=O)Nc2ccc(Cl)c3c2C(=O)N(Cc2cccc[n+]2[O-])C3=O)cc1	69 (≈ 34.5 µg/mL)	81	79	1.05	2.57	36000	56	–	–	32	33	51	Active	–	–
CC(C)(C)c1ccc(S(=O)(=O)Nc2ccc(Cl)cc2C(=O)c2cc[n+]([O-])cc2)cc1 [VERCIRNON]	6 (≈ 2.67 µg/mL)	73	9	0.16	103	340	22	–	–	–	–	–	–	–	17

The next lines start with results.

solubility [1] [µM]	Stability (Liver microsome) [%]	Stability [2] [%]	half-life [3] [h]	clearance [4] [mL/min/kg]	AUC [5] [ng·h/mL]	bioavailability [6] [%]	Ki [7] [nM]	Compound	inhibition in vivo at 30 mg/kg (Mus musculus [8]) [%]	inhibition in vivo at 10 mg/kg (Mus musculus [9]) [%]	inhibition in vivo at 30 mg/kg (Mus musculus [10]) [%]	inhibition in vivo at 100 mg/kg (Mus musculus [11]) [%]	Activity (Mus musculus [12])	inhibition in vivo at 3 mg/kg (Mus musculus [13]) [%]	Activity (Mus musculus [14]) [%]
10 (≈ 5 µg/mL)	81	60	1.03	6.86	35600	100	–	COc1ccncc1N1C(=O)c2c(Cl)ccc(NS(=O)(=O)c3ccc(C(C)(C)C)cc3)c2C1=O	–	–	–	–	–	–	–
26 (≈ 13 µg/mL)	67	64	5.37	1.73	24000	25	3	COc1ncccc1N1C(=O)c2c(Cl)ccc(NS(=O)(=O)c3ccc(C(C)(C)C)cc3)c2C1=O	–	–	–	–	–	–	–
81 (≈ 39.2 µg/mL)	89	62	3.26	2.6	46800	73	–	Cc1ncccc1N1C(=O)c2c(Cl)ccc(NS(=O)(=O)c3ccc(C(C)(C)C)cc3)c2C1=O	–	–	–	–	–	–	–
